Tested on: MOLT-4
Assay: Growth inhibition of human MOLT4 cells after 48 hrs by sulforhodamine B assay
Type: functional
Conditions: MOLT-4, 48 h; for CC50: read-out: LC50 (the source's name)
Outline: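 NCI 60-cell-line panel. Cells are grown in RPMI1640 with 5% fetal calf serum and 2 mM L-glutamine, seeded at a density set by growth characteristics, and preincubated 24 h. Compound is tested at a minimum of five concentrations at 10-fold dilution, with 48 h continuous exposure. Viability is read by sulforhodamine B protein assay. GI50, TGI and LC50 come from dose-response curves.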

| SMILES | GI50 [µM] | TGI [µM] | CC50 [µM] |
| --- | --- | --- | --- |
| COc1ccc(/C=N/c2nc3[nH]nc(C)n3c(=O)c2S(=O)(=O)NN2C(=O)C(CN3CCN(C)CC3)SC2c2cccs2)cc1 (configuration not stated) | 2.88 | 18.3 | > 100 |
| COc1ccc(/C=N/c2nc3[nH]nc(C)n3c(=O)c2S(=O)(=O)NN2C(=O)C(CN3CCOCC3)SC2c2cccs2)cc1 (configuration not stated) | 4.08 | 40.6 | > 100 |
| COc1ccc(/C=N/c2nc3[nH]nc(C)n3c(=O)c2S(=O)(=O)NN2C(=O)C(CN3CCOCC3)SC2c2ccc(OC)cc2)cc1 (configuration not stated) | 13.6 | 34.4 | 86.8 |
| COc1ccc(/C=N/c2nc3[nH]nc(C)n3c(=O)c2S(=O)(=O)NN2C(=O)C(CN3CCN(C)CC3)SC2c2ccc(OC)cc2)cc1 (configuration not stated) | 17.8 | 58.9 | > 100 |
